Experimental data published in ChEMBL document CHEMBL4411328, “Synthesis and Structural/Functional Characterization of Selective M14 Metallocarboxypeptidase Inhibitors Based on Phosphinic Pseudopeptide Scaffold: Implications on the Design of Specific Optical Probes” (J Med Chem, 2019).
pKi: −log10 of the molar value. Calls of active or inactive are those of the source. The rule behind the calls is not given here.

Legend:
Carboxypeptidase A1 = biological target: T1, Carboxypeptidase A1 (Homo sapiens, UniProt P15085); assay: Inhibition of human CPA1 using AAFP as substrate preincubated for 45 mins to 2 hrs measured at 30 sec intervals for 15 mins by UV/vis-spectrophotometry
T1 sequence (P15085 whole entry): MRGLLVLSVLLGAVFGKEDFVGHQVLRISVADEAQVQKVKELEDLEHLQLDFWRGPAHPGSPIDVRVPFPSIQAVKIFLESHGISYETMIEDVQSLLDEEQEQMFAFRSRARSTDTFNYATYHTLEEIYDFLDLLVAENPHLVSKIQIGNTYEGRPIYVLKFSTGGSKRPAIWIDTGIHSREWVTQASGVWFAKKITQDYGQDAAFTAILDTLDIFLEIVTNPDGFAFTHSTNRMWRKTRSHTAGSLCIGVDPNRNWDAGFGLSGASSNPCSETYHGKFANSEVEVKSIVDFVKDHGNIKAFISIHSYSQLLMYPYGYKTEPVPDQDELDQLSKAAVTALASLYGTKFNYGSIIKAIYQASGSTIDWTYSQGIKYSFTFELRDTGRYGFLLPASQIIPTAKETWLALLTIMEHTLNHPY
How it was run: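 hCPA1 was used at 1.0x10-8 M with AAFP substrate at 1.0x10-4 M, read at 355 nm. Enzyme and inhibitor were preincubated 45 min at 37 °C before substrate was added. Initial velocities were read every 30 sec for 15 min, in triplicate. Apparent Ki came from a fit to the tight-binding equation.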

Carboxypeptidase A2 = biological target: T2, Carboxypeptidase A2 (Homo sapiens, UniProt P48052); assay: Inhibition of human CPA2 using AAFP as substrate preincubated for 45 mins to 2 hrs measured at 30 sec intervals for 15 mins by UV/vis-spectrophotometry
T2 sequence (P48052 whole entry): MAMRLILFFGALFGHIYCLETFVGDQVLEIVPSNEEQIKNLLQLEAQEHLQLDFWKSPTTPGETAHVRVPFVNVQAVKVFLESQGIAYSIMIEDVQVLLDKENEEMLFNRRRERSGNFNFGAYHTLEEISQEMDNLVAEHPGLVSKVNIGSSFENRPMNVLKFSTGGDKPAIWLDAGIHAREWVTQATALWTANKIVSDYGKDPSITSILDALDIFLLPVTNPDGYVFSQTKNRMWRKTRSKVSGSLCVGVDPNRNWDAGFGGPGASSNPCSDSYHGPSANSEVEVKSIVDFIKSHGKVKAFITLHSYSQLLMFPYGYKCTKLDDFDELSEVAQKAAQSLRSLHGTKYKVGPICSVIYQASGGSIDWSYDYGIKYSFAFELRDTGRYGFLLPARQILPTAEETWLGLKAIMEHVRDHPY
How it was run: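 hCPA2 was used at 3.0x10-8 M with AAFP substrate at 1.0x10-4 M, read at 355 nm, in 20 mM Tris-HCl pH 7.5, 500 mM NaCl, 1% DMSO, 0.05% Brij-35. After a 45 min preincubation at 37 °C, initial rates were followed at 30 sec intervals for 15 min, in triplicate. Kiapp was fitted by the tight-binding equation.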

Carboxypeptidase A4 = biological target: T3, Carboxypeptidase A4 (Homo sapiens, UniProt Q9UI42); assay: Inhibition of human CPA4 using AAFP as substrate preincubated for 45 mins to 2 hrs measured at 30 sec intervals for 15 mins by UV/vis-spectrophotometry
T3 sequence (Q9UI42 whole entry): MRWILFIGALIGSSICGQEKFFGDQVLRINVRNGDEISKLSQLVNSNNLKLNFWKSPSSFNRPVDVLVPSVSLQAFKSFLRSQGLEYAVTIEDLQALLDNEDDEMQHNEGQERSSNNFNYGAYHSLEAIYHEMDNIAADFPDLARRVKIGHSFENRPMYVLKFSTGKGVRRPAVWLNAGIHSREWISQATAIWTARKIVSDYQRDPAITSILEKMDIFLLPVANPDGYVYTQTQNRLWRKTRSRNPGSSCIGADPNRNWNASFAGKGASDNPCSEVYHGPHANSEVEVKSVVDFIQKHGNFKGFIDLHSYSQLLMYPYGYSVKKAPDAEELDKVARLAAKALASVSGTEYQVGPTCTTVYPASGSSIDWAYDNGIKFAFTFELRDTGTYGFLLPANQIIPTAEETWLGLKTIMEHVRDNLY
How it was run: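 Enzyme was hCPA4 at 4.3x10-8 M, with 1.0x10-4 M AAFP and detection at 355 nm. Inhibitor and enzyme were preincubated 45 min at 37 °C, then initial velocities were taken over 15 min (30 sec reads), in triplicate. Kiapp was obtained from the tight-binding fit.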

Carboxypeptidase B = Carboxypeptidase B (Homo sapiens, UniProt P15086); assay: Inhibition of human CPB1 using AAFA as substrate preincubated for 45 mins to 2 hrs measured at 30 sec intervals for 15 mins by UV/vis-spectrophotometry
Sequence of Carboxypeptidase B (P15086 whole entry): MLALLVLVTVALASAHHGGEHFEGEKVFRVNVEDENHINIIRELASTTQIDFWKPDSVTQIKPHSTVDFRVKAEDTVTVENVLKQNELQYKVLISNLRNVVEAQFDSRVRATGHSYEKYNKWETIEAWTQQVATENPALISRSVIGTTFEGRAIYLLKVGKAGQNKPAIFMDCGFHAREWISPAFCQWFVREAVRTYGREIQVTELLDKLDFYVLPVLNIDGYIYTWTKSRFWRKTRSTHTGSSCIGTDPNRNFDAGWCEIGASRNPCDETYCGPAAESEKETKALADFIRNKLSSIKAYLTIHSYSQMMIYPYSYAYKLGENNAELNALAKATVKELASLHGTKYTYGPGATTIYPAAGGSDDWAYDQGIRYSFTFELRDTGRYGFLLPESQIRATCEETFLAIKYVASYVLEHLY
How it was run: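 hCPB1 was used at 6.0x10-9 M with 1.0x10-4 M AAFA, read at 355 nm. After 45 min preincubation with inhibitor at 37 °C, residual activity at varied inhibitor concentrations was followed for 15 min at 30 sec intervals, in triplicate. Kiapp was fitted with the tight-binding equation.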

[1] = biological target: T4, Carboxypeptidase D (Homo sapiens) (UniProt O75976); assay: Inhibition of human CPD at 1 nM to 1 mM using AAFA as substrate preincubated for 45 mins to 2 hrs measured at 30 sec intervals for 15 mins by UV/vis-spectrophotometry
T4 sequence (whole entry): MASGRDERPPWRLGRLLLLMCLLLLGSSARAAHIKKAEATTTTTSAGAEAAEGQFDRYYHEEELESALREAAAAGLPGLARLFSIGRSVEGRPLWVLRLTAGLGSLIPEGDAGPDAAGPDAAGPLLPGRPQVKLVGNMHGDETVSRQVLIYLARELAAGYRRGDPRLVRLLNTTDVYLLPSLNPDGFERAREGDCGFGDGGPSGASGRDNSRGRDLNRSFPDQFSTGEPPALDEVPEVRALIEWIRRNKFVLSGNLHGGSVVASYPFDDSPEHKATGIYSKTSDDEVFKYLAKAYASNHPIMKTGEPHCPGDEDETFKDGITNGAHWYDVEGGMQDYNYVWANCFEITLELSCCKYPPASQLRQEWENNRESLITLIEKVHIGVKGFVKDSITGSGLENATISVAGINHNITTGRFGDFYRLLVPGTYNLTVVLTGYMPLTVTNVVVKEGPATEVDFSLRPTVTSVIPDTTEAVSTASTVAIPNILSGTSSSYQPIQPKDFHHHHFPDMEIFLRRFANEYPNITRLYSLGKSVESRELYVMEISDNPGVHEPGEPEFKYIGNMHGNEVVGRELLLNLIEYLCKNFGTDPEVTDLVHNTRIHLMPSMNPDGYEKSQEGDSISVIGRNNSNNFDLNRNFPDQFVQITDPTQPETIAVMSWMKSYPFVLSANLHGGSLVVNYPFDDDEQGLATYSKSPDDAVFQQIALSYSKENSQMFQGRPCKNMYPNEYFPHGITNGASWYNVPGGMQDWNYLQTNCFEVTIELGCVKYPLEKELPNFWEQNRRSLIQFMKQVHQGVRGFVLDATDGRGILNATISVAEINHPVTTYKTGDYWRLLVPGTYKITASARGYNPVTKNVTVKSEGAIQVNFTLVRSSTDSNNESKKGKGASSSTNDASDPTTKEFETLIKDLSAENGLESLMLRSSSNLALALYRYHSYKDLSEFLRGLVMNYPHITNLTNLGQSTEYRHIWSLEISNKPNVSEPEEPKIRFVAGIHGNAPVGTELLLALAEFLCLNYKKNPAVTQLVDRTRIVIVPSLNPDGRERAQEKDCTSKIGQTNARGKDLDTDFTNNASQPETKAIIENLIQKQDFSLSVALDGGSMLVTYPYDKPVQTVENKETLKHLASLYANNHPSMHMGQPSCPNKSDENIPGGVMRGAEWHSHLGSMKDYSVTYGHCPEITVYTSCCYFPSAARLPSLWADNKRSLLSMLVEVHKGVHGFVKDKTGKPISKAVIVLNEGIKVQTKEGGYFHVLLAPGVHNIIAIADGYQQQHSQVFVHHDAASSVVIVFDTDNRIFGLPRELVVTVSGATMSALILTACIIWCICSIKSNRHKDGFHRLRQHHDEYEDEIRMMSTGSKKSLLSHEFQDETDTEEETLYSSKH
How it was run: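 hCPD was used at 2.0x10-8 M with AAFA substrate at 1.0x10-4 M, monitored at 355 nm. Buffer was 20 mM Tris-HCl pH 7.5, 100 mM NaCl, 1% DMSO, 0.05% Brij-35. Preincubation was 45 min at 37 °C. Residual activity at a range of inhibitor concentrations was measured from initial rates (30 sec reads, 15 min), in triplicate. Kiapp came from the tight-binding fit.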

## CC(=O)N[C@@H](CC(C)C)C(=O)N[C@@H](Cc1ccccc1)P(=O)(O)C[C@@H](Cc1ccccc1)C(=O)O
Carboxypeptidase A1
  pKi: 10.40
Carboxypeptidase A2
  pKi: 9.00
Carboxypeptidase A4
  pKi: 9.41
Carboxypeptidase B
  pKi: 9.92
[1]
  inhibition: inactive
